Assay [1] addresses Secreted aspartic protease 2 (Candida albicans) (UniProt P0CS83). Put plainly: Inhibition of Candida albicans SAP2 at 20 uM by spectrophotometry relative to pepstatin A. The method, boiled down:
(§1)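 Sample was mixed with 1% (w/v) BSA substrate in 50 mM sodium citrate, pH 3.2, plus SAP2 protease (1 μg/mL stock solution) and incubated 30 min at 37 °C. The reaction was stopped with 10% TCA, kept 30 min on ice, and centrifuged; supernatant A280 was read. Percent inhibition was taken from ΔOD, with control proteinase minus proteinase plus pepstatin A set as 100%.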

For assay [2] the target is unchanged. Briefly: Inhibition of Candida albicans SAP2 at 10 uM by spectrophotometry. The method in brief: as §1
The target is the same in assay [3]. Put plainly: Inhibition of Candida albicans SAP2 at 10 uM by spectrophotometry relative to pepstatin A. The method, boiled down:
as §1

The structures appear in SMILES notation.

A word on the inhibition: it is the percentage by which the read-out fell short of the control. Lower therefore signals little suppression.

Chain of Secreted aspartic protease 2 (Candida albicans) (P0CS83 57-398 limits assumed): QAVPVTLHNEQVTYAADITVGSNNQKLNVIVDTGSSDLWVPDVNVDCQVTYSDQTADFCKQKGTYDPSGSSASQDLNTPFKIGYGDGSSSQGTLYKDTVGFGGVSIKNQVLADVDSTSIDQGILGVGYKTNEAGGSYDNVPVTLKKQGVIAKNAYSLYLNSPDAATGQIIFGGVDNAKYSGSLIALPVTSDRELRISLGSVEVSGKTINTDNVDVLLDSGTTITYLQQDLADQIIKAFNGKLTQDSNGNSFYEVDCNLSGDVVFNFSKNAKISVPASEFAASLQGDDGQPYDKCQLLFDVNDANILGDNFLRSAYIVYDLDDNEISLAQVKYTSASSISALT

In the case of `O=C1[C@@H]2O[C@H](CN1Cc1ccccc1)O[C@H]2C(=O)N1CCC[C@@H]1CO`, the inhibition in assay [1] is 34%. Regarding `O=C([C@@H]1O[C@@]2(c3ccccc3)CN(C(c3ccccc3)c3ccccc3)C[C@@H]1O2)N1CCCCC1`, the inhibition in assay [2] amounted to 6%; in assay [3] it was 23%.

In the case of `O=C1[C@@H]2O[C@H](CN1Cc1ccccc1)O[C@H]2C(=O)N1CCC[C@H]1CO`, the inhibition in assay [1] came to 48%.

For `CC(NC(=O)[C@@H]1O[C@H]2CN(Cc3ccccc3)C(=O)[C@@H]1O2)c1ccccc1` (some centres not stated), the inhibition was determined as 22% in assay [2] and 87% in assay [3]. For `CCCNC(=O)[C@@H]1O[C@@H]2O[C@H]1C(=O)N(Cc1ccccc1)[C@H]2Cc1ccccc1`, in that order: 36% and 73%. In the case of `CCCCNC(=O)[C@@H]1O[C@@H]2O[C@H]1C(=O)N(Cc1ccccc1)[C@H]2Cc1ccccc1`, the inhibition in assay [2] was determined as 8%; in assay [3] it was 42%.

`O=C(NC1CC1)[C@@H]1O[C@@H]2O[C@H]1C(=O)N(Cc1ccccc1)[C@H]2Cc1ccccc1`: the figures for the inhibition in assay [2] and in assay [3] were 29% and 87%, respectively. `O=C(N[C@H](CO)Cc1ccccc1)[C@@H]1O[C@H]2CN(Cc3ccccc3)C(=O)[C@@H]1O2` displayed an inhibition in assay [1] of 30%. With `CCCCNC(=O)[C@@H]1O[C@@]2(c3ccccc3)CN(C(c3ccccc3)c3ccccc3)C[C@@H]1O2`, the values for the inhibition in assay [2] and in assay [3] were 3% and 12%, respectively. For `CCOC(=O)C1CCN(C(=O)[C@@H]2O[C@@]3(c4ccccc4)CN(C(c4ccccc4)c4ccccc4)C[C@@H]2O3)CC1`, in that order: 6% and 23%. For `CC(C)CNC(=O)[C@@H]1O[C@H]2CN(Cc3ccccc3)C(=O)[C@@H]1O2`, in that order: 4% and 18%. For `O=C([C@@H]1O[C@@]2(c3ccccc3)CN(C(c3ccccc3)c3ccccc3)C(=O)[C@@H]1O2)N1CCN(CCO)CC1`, in that order: 5% and 19%.

In the case of `O=C(NCC(F)(F)F)[C@@H]1O[C@@]2(c3ccccc3)CN(C(c3ccccc3)c3ccccc3)C[C@@H]1O2`, the inhibition was 3% in assay [2] and 12% in assay [3]. Compound `O=C([C@@H]1O[C@H]2CN(Cc3ccccc3)C(=O)[C@@H]1O2)N1CCSCC1` yielded an inhibition in assay [1] of 58%. In the case of `C#CCNC(=O)[C@@H]1O[C@@]2(c3ccccc3)CN(C(c3ccccc3)c3ccccc3)C[C@@H]1O2`, the inhibition was found to be 3% in assay [2] and 12% in assay [3].

`CC(C)CCNC(=O)[C@@H]1O[C@@H]2O[C@H]1C(=O)N(Cc1ccccc1)[C@H]2Cc1ccccc1`: the inhibition in assay [2] was 29%; in assay [3] it was 87%. For the compound `O=C([C@@H]1O[C@H]2CN(Cc3ccccc3)C[C@@H]1O2)N1CCCCC1`, the results for the inhibition in assay [2] and in assay [3] were 2% and 6%, respectively. In turn, `O=C(N[C@@H](CO)c1ccccc1)[C@@H]1O[C@H]2CN(Cc3ccccc3)C(=O)[C@@H]1O2` registered an inhibition in assay [1] of 31%.

Consider `CC(NC(=O)[C@@H]1O[C@@]2(c3ccccc3)CN(C(c3ccccc3)c3ccccc3)C(=O)[C@@H]1O2)c1ccccc1` (some centres not stated), for which the inhibition in assay [2] and in assay [3] was 0% throughout.

Turning to `CC(C)C[C@H](CO)NC(=O)[C@H]1O[C@@H]2CN(Cc3ccccc3)C(=O)[C@@H]1O2`, the inhibition in assay [1] was 60%.

In assay [1], `CC(C)C[C@H](CO)NC(=O)[C@@H]1O[C@H]2CN(Cc3ccccc3)C(=O)[C@H]1O2` showed an inhibition of 29%. Regarding `CN(CCN)C(=O)[C@@H]1O[C@@H]2O[C@H]1C(=O)N(Cc1ccccc1)[C@H]2Cc1ccccc1`, the inhibition in assay [2] was determined as 17%; in assay [3], 87%. For `CCOC(=O)N1CCN(C(=O)[C@@H]2O[C@@]3(c4ccccc4)CN(C(c4ccccc4)c4ccccc4)C(=O)[C@@H]2O3)CC1`, in that order: 5% and 19%. For `CCCNC(=O)[C@@H]1O[C@@]2(c3ccccc3)CN(C(c3ccccc3)c3ccccc3)C[C@@H]1O2`, in that order: 3% and 12%.

Consider `CN(CCN)C(=O)[C@@H]1O[C@@]2(c3ccccc3)CN(C(c3ccccc3)c3ccccc3)C[C@@H]1O2`, for which the results for the inhibition in assay [2] and in assay [3] were 6% and 23%, respectively.

Regarding `O=C([C@@H]1O[C@@]2(c3ccccc3)CN(C(c3ccccc3)c3ccccc3)C[C@@H]1O2)N1CCSCC1`, the inhibition in assay [2] was 6%; in assay [3], 23%. Consider `C#CCNC(=O)[C@@H]1O[C@@H]2O[C@H]1C(=O)N(Cc1ccccc1)[C@H]2Cc1ccccc1`, for which the inhibition came out at 8% in assay [2] and 42% in assay [3]. For `CC(NC(=O)[C@@H]1O[C@@H]2O[C@H]1C(=O)N(Cc1ccccc1)[C@H]2Cc1ccccc1)c1ccccc1` (some centres not stated), in that order: 8% and 42%.

Take `O=C([C@@H]1O[C@@H]2O[C@H]1C(=O)N(Cc1ccccc1)[C@H]2Cc1ccccc1)N1CCN(CCO)CC1`: the inhibition in assay [2] amounted to 13%; in assay [3] it was 40%. As for `CCCCCNC(=O)[C@@H]1O[C@H]2CN(Cc3ccccc3)C(=O)[C@@H]1O2`, the inhibition in assay [2] was found to be 22%; in assay [3], 87%.

As to `CCCCCCNC(=O)[C@@H]1O[C@@H]2O[C@H]1C(=O)N(Cc1ccccc1)[C@H]2Cc1ccccc1`, the inhibition in assay [2] was 8%; in assay [3], 42%. For `CCOC(=O)C1CCN(C(=O)[C@@H]2O[C@@H]3O[C@H]2C(=O)N(Cc2ccccc2)[C@H]3Cc2ccccc2)CC1`, in that order: 17% and 87%.

For the compound `O=C(NCc1ccccc1)[C@@H]1O[C@H]2CN(Cc3ccccc3)C(=O)[C@@H]1O2`, the inhibition in assay [2] worked out at 4%; in assay [3] it was 18%. For `O=C([C@@H]1O[C@@]2(c3ccccc3)CN(C(c3ccccc3)c3ccccc3)C(=O)[C@@H]1O2)N1CCOCC1`, in that order: 5% and 19%. For the compound `CCOC(=O)C1CCN(C(=O)[C@@H]2O[C@@]3(c4ccccc4)CN(C(c4ccccc4)c4ccccc4)C(=O)[C@@H]2O3)CC1`, the values for the inhibition in assay [2] and in assay [3] were 5% and 19%, respectively. For `CCCCCNC(=O)[C@@H]1O[C@@]2(c3ccccc3)CN(C(c3ccccc3)c3ccccc3)C(=O)[C@@H]1O2`, in that order: 0% and 0%. `O=C(NC1CCCCC1)[C@@H]1O[C@@]2(c3ccccc3)CN(C(c3ccccc3)c3ccccc3)C(=O)[C@@H]1O2`: the inhibition in assay [2] and in assay [3] was 0% throughout. For `O=C([C@@H]1O[C@@H]2O[C@H]1C(=O)N(Cc1ccccc1)[C@H]2Cc1ccccc1)N1CCSCC1`, the inhibition worked out at 13% in assay [2] and 40% in assay [3].

With `O=C(NCC(F)(F)F)[C@@H]1O[C@@H]2O[C@H]1C(=O)N(Cc1ccccc1)[C@H]2Cc1ccccc1`, the inhibition in assay [2] was 8%; in assay [3] it was 42%. For `O=C([C@@H]1O[C@@H]2O[C@H]1C(=O)N(Cc1ccccc1)[C@H]2Cc1ccccc1)N1CCOCC1`, in that order: 13% and 40%.

For the compound `CC(C)C[C@@H](CO)NC(=O)[C@@H]1O[C@@H]2O[C@H]1C(=O)N(Cc1ccccc1)[C@H]2Cc1ccccc1`, the inhibition in assay [2] was 17%; in assay [3], 87%. For `O=C(NC1CCCCC1)[C@@H]1O[C@@H]2O[C@H]1C(=O)N(Cc1ccccc1)[C@H]2Cc1ccccc1`, in that order: 36% and 73%. For `CCOC(=O)N1CCN(C(=O)[C@@H]2O[C@@H]3O[C@H]2C(=O)N(Cc2ccccc2)[C@H]3Cc2ccccc2)CC1`, in that order: 17% and 87%.

As to `O=C([C@@H]1O[C@H]2CN(Cc3ccccc3)C[C@@H]1O2)N1CCSCC1`, the inhibition stood at 2% in assay [2] and 6% in assay [3]. For `CC(C)CCNC(=O)[C@@H]1O[C@H]2CN(Cc3ccccc3)C[C@@H]1O2`, in that order: 3% and 13%. For `CCCNC(=O)[C@@H]1O[C@H]2CN(Cc3ccccc3)C[C@@H]1O2`, in that order: 3% and 13%. For `CNC(=O)[C@@H]1O[C@@H]2O[C@H]1C(=O)N(Cc1ccccc1)[C@H]2Cc1ccccc1`, in that order: 29% and 87%. As for `CNC(=O)[C@@H]1O[C@H]2CN(Cc3ccccc3)C(=O)[C@@H]1O2`, the inhibition in assay [2] amounted to 4%; in assay [3] it was 18%. For `O=C([C@@H]1O[C@H]2CN(Cc3ccccc3)C[C@@H]1O2)N1CCOCC1`, in that order: 2% and 6%. For `COC(=O)[C@H](CC(C)C)N1C[C@@]2(C)O[C@H](C(=O)N3CCN(Cc4ccccc4)CC3)[C@H](O2)C1=O`, in that order: 28% and 57%. For `C#CCNC(=O)[C@@H]1O[C@H]2CN(Cc3ccccc3)C[C@@H]1O2`, in that order: 3% and 13%. With `NC(=O)C1O[C@H]2CN(Cc3ccccc3)C(=O)[C@@H]1O2` (single isomer, unassigned), the values for the inhibition in assay [2] and in assay [3] were 4% and 18%, respectively. For `O=C(NCC(F)(F)F)[C@@H]1O[C@H]2CN(Cc3ccccc3)C(=O)[C@@H]1O2`, in that order: 22% and 87%.

`O=C(NC1CC1)[C@@H]1O[C@H]2CN(Cc3ccccc3)C[C@@H]1O2`: the inhibition in assay [2] turned out to be 3%; in assay [3], 13%. For `CCCCNC(=O)[C@@H]1O[C@H]2CN(Cc3ccccc3)C(=O)[C@@H]1O2`, in that order: 4% and 18%.

For `CN(CCN)C(=O)[C@@H]1O[C@H]2CN(Cc3ccccc3)C[C@@H]1O2`, the values for the inhibition in assay [2] and in assay [3] were 2% and 6%, respectively. For `O=C([C@@H]1O[C@@H]2O[C@H]1C(=O)N(Cc1ccccc1)[C@H]2Cc1ccccc1)N1CCCNCC1`, in that order: 17% and 87%.

The values are drawn from ChEMBL document CHEMBL1157639, “Identification of inhibitors of drug-resistant Candida albicans strains from a library of bicyclic peptidomimetic compounds” (2010).
